# Screening data: PubChem BioAssay, several laboratories
# CHT inh: human CHT choline transport inhibition; CHT-expressing cells, membrane potential dye, choline response; hits give low values; AID 488975; B-score at 10 µM; Q9GZV3; actives 0.86% (n = 310,000);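 active = B-score over 3 SD under the library average, and starting fluorescence ratio not unusually high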;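 note: choline stimulus applied at its EC90 after an EC20 pre-addition; B-score computed on integrated fluorescence ratio after choline addition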
# Target sequence (Q9GZV3 whole entry, looked up): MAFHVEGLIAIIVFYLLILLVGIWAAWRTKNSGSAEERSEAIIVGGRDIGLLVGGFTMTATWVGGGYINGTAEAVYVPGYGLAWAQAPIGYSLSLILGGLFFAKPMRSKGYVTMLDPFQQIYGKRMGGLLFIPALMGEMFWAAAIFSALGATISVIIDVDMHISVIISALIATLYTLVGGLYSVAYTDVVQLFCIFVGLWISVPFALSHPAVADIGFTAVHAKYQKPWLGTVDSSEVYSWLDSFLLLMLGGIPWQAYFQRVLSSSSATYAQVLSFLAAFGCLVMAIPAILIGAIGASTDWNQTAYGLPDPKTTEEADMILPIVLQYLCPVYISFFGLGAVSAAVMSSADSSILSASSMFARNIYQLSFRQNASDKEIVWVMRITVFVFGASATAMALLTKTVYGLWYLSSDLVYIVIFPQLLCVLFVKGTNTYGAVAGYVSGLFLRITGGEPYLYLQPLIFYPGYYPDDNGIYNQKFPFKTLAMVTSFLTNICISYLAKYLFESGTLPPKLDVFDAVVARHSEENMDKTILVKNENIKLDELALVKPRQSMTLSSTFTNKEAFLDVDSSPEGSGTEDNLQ
# CHT allo act: allosteric activators of human choline transporter CHT | Q9GZV3 | CHT-expressing cells, membrane potential dye, choline EC20; hits give high values; LV-AA mutant CHT in HEK293 cells | B-score at 10 µM | actives 0.49% (n = 310,000);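 active = initial fluorescence not abnormally high and integrated response B-score, plate-corrected, over 3 SD above library mean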
# T cell HTS: modulates CD8 T cell binding to vesicles. response (vesicle binding), % at 7 µM. AID 2052. actives 0.068% (n = 330,000). 2C CD8+ T cell-vesicle binding, flow cytometry; hits give low values;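 active = response, share of CD8 T cells binding vesicles, and their 90th percentile fluorescence all below set limits, cut at about 80% in these data, passing the limit was not always enough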;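 note: values below 100% mean blocked vesicle binding to the CD8+ T cells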
#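 Assay system: 2C TCR transgenic mouse naive CD8+ T cells, MACS-purified | Read-out: CD8+ gate FL2 mean fluorescence as % of same-row positive control | Signal: High-throughput flow cytometry with anti-B7-1 and anti-CD8 staining | Timing: Binding step 1.5 h, 37 °C, antibody labelling 20 min, ice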
# VLA-4 inh: inhibition in a human VLA-4 binding assay. inhibition, % (about 7 µM as worked out from the volumes in the protocol). AID 2557. P13612. VLA-4 expressing cells, ligand binding flow cytometry. actives 0.2% (n = 330,000); in the data active = inhibition above about 50%
# CHT act confirm: human CHT activation, confirmatory screen; shares compounds with CHT allo act; CHT-expressing cells, membrane potential dye fluorescence (FDSS); % of choline EC20–EC90 response window; HEK293 expressing CHT LV-AA mutant; choline added at its EC20; activation, % at 10 µM; actives 91% (n = 2,500);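 active = primary screen active, with duplicate mean activation above negative control mean plus 3 SD, cut at about 11% in these data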
# HEK293 MP dye: activity in parental HEK293 cells lacking CHT; shares compounds with CHT allo act; membrane potential dye fluorescence (FDSS); measured after EC20 choline addition; ratio readout change at 10 µM, hits read low; actives 62% (n = 2,500); AID 623908;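 active = duplicate-averaged ratio beyond 3 SD from buffer wells, up or down, though filed actives are nearly all decreases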
# * marks the source's active call; other numbers are inactive results; i = inactive; / = no result shown. An excerpt weighted towards active compounds, which were near 1.5% of everything screened.
SMILES,CHT inh,CHT allo act,T cell HTS,VLA-4 inh,CHT act confirm,HEK293 MP dye
O=[N+]([O-])c1ccc(C[n+]2cccc3ccccc32)cc1,i,8.1*,65,0,47*,-46*
S=C(NCc1ccco1)NCC1CCCO1 (centres undefined),i,i,363,1,/,/
CCn1c2ccccc2c2nn(C)c(=N)nc21,i,7.2*,146,10,66*,-70*
CCOc1ccc(-c2cccc(NC(=O)c3cccs3)c2)nn1,i,i,248,2,/,/
CCOc1ccccc1C(=O)Nc1cc2c(cc1N1CCCC1)n(CC)c(=O)n2CC,i,i,190,7,51*,i
O=C(Nc1ccc(F)cc1)Nc1nnc(-c2ccco2)s1,i,i,297,0,/,/
c1ccc(-c2cccc(-c3ccccn3)n2)nc1,i,i,/,20,14*,-47*
COc1ccc(NCc2nc3ccccc3n2CCOc2ccccc2)cc1,i,6.4*,94,17,24*,i
Cc1sc2nc(SCc3ccc(C(=O)O)cc3)n(Cc3ccco3)c(=O)c2c1C,i,6.7*,135,1,32*,i
COC(=O)C1=C(C(=O)OC)[C@@H]2N(Cc3ccccc3)c3ccccc3[C@@]23C[C@@H](C(=O)OC)N(C(=O)c2ccc(Br)cc2)C3=N1,i,i,602,0,/,/
Cc1cc(C)nc(SCc2nc3nc(C)cc(C)n3c2Br)n1,i,i,297,20,/,/
Cc1ccc(N2C(=O)CC(Nc3ccc(Cl)c(S(=O)(=O)N(C)C)c3)C2=O)c(C)c1 (centres undefined),i,i,380,9,/,/
COC(=O)C1=C(C)NC(=S)N(C(C)=O)C1c1ccc(OC)c(OC)c1 (centres undefined),i,i,299,8,/,/
CC(C)CC[n+]1ccccc1/C=C/c1ccc(N(C)C)cc1,i,12*,232,i,60*,i
Cc1sc2nc(CN3CCCC3)nc(N3CCC(C(N)=O)CC3)c2c1C,i,8.9*,271,12,67*,-54*
CCCCn1c(N)c(N(CC(C)C)C(=O)COC(=O)C2(c3ccccc3)CC2)c(=O)[nH]c1=O,i,i,571,-1,/,/
CCC(=O)Nc1ccc(Cl)c(NC(=O)c2cccnc2)c1,i,i,622,9,/,/
COc1ccc(S(=O)(=O)N(C)C[C@H]2Oc3ccc(NS(=O)(=O)c4cn(C)cn4)cc3C(=O)N([C@H](C)CO)C[C@@H]2C)cc1,/,/,229,42,/,/
Cc1noc(C)c1COC(=O)c1cccc(S(=O)(=O)N2CCCCCC2)c1,i,i,477,-2,/,/
O=C(NN=C1CCCC1)c1ccccc1OCc1ccc(Cl)cc1,i,10*,299,-3,13*,i
COc1cccc(N2CCN(c3ncnc4c3[nH]c3ccccc34)CC2C)c1 (centres undefined),i,i,163,-14,/,/
O=[N+]([O-])C(/C=C(\Cl)[N+](=O)[O-])=C1N(Cc2ccc(Cl)nc2)CCN1Cc1ccc(Cl)nc1,i,i,401,-4,/,/
Cc1ccc(NC(=O)COc2cccc3c2OC(C)(C)C3)c(O)c1,/,/,319,-5,/,/
COc1cc(OC)c(-c2nc3cnccc3n2C)cc1OC,i,6.6*,/,15,55*,-53*
Cn1c(-c2ccc3ccccc3n2)nc2cnccc21,i,i,296,13,45*,-40*
SMILES,CHT inh,CHT allo act,T cell HTS,VLA-4 inh,CHT act confirm,HEK293 MP dye
CCO[C@H]1OC(C(=O)NCc2nc3ccccc3[nH]2)=C[C@@H](C2CC2)[C@@H]1CCCO,i,i,111,4,26*,i
Cc1nnc(C)c2c(C)n(-c3ccc4ncccc4c3)c(C)c12,i,i,262,3,41*,-46*
Cc1cccn2c(Nc3ccccc3)c(-c3ccccn3)nc12,i,i,116,-1,41*,-25*
Cc1nc(N=C(N)N)nc2ccccc12,i,8.1*,217,-2,67*,-60*
CC1CCCN(c2c([N+](=O)[O-])c(=O)oc3ccccc23)C1 (centres undefined),i,i,219,6,/,/
CN(C(=O)Cn1nc(C(=O)O)c2ccccc2c1=O)C1CCCCC1,/,/,237,8,/,/
Cc1nc(NCCCn2ccnc2)c2ccccc2n1,i,i,133,-13,46*,-65*
Cc1cccc2c(=O)cc(C)n(CC(=O)N3CCOCC3)c12,i,10*,354,-1,47*,i
Cn1c(=O)c2c(nc(N3CCc4ccccc4C3)n2Cc2ccccc2F)n(C)c1=O,i,i,269,-6,/,/
Cc1cc(=O)oc2c(C)c(OCC(=O)NC3CC(C)(C)NC(C)(C)C3)ccc12,i,8.2*,535,25,47*,-54*
N=c1c2c(n(Cc3ccc(Cl)c(Cl)c3)c3c1CCC3)CCCC2,i,9.6*,428,6,78*,-39*
O=C(N/N=C\c1cn[nH]c1-c1ccccc1)c1ccc([N+](=O)[O-])cc1,i,i,369,-8,/,/
CC(=O)N1CCN(c2ccc(NCc3ccccc3)cc2)CC1,i,i,382,6,/,/
CC(=O)Nc1ccc(S(=O)(=O)NCCC(=O)N2CCC(Cc3ccccc3)CC2)cc1,/,/,414,0,/,/
Cc1ccc(-c2nc3ncccn3c2Nc2ccccc2C)o1,i,i,205,0,40*,-43*
O=C(Cc1ccc(S(=O)(=O)N2CCOCC2)s1)OCc1ccc(Cl)cc1,/,/,273,4,/,/
COC(=O)CSc1cc(C)nc2ccc(OC)cc12,i,i,182,10,44*,-50*
O=C1COc2ccc(-c3n[nH]c(=O)c4ccccc34)cc2N1,i,i,155,-7,/,/
Cc1cc(N2CCN(CC(O)C(F)(F)F)CC2)c2ccccc2n1 (centres undefined),i,i,7,14,72*,-72*
COc1ccc(S(=O)(=O)N(Cc2ccco2)Cc2cc3ccccc3[nH]c2=O)cc1,i,i,501,15,/,/
Cn1cccc/c1=N\c1cccc[n+]1C,i,i,298,-2,67*,-56*
O=C(Cn1c(=O)oc2ccccc21)NCC1COc2ccccc2O1 (centres undefined),i,i,231,-4,/,/
Cc1ccc2cc(C)c(NCCO)nc2c1,i,8.1*,302,15,31*,-52*
COc1ccc(C(=O)Nc2ccc(S(=O)(=O)Nc3cnc4ccccc4n3)cc2)cc1,i,i,226,6,/,/
O=C(CN1CCC(NC(=O)c2ccccc2Cl)CC1)NCc1ccco1,i,i,0,14,/,/
